Screening data from PubChem.
TNF necrop inh – inhibitors of TNF-alpha triggered necroptosis, primary screen, cell-based, Jurkat FADD-/-, single concentration | Jurkat FADD-/- TNF necroptosis rescue, ATP luminescence, 24 h; 0 = TNF only, 100 = no-TNF cells | activation (protection from cell death), % at 10 µM | 220,000 tested, 0.068% active | AID 463075, 2010;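 active means activation, meaning protection from cell death, of at least 50% relative to plate controls; inactive means activation below 50%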;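 further: necroptosis triggered by 40 ng/mL TNF-alpha added together with compound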
zVAD death inh – inhibitors of zVAD-triggered necroptosis, primary screen, L929 cells; viability rescue, % at 10 µM; 220,000 tested, 0.38% active; AID 1377, 2008; L929 zVAD necroptosis rescue, ATP luminescence, 24 h; with zVAD 60 µM;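 active means activation, scaled between plate controls, above about 75%, limit read from the data; inactive means activation under that limit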;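 further: 0% = zVAD with DMSO and 100% = DMSO alone without zVAD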
Hep lipid drop – inhibitors of hepatocyte lipid droplet formation, primary screen, imaging, high-throughput imaging, BODIPY stain; AML12 mouse hepatocytes, oleate lipid droplets; inhibition, % at 6.5 µM; 240,000 tested, 0.4% active;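 active means lipid droplet intensity inhibited by at least 50%, with more than 500 cells counted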
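Material – AML12 mouse liver cells · Also added – oleate loading, 100 µM · Compound dosing – 6.5 µM single-point dosing · Times – overnight treatment with compound plus oleate · Measured by – fluorescence imaging, 20x objective, two fields per well · Read-out – percent inhibition of filter-corrected integrated lipid droplet intensity per well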
RBBP9 inhibitor – human RBBP9 inhibitors, primary screen, biochemical, fluorescence polarization, FP-Rh probe, HTS | Serine hydrolase RBBP9 (Homo sapiens), O75884 | recombinant RBBP9 | inhibition, % at 7.94 µM | 220,000 tested, 0.2% active;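 active means inhibition above the campaign mean of all tested compounds plus 3 SD, cut at about 14% in these data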;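 further: plate controls were DMSO wells with RBBP9 for no effect and wells lacking RBBP9 protein for full effect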
Target sequence (O75884 whole entry, looked up): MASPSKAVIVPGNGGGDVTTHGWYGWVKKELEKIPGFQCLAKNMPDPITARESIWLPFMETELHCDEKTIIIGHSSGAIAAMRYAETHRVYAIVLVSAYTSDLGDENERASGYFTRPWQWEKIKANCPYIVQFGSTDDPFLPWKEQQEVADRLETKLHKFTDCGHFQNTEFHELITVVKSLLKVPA
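system = RBBP9 protein | input = RBBP9 at 2.5 µM in dispensed solution, before mixing | measured by = fluorescence polarization (mP), excitation 525 nm, emission 598 nm | incubation = enzyme-compound preincubation 30 min, then probe labeling 45 min, 25 °C | buffer or medium = Tris-NaCl-Pluronic buffer, pH 8.0 | compound = single dose 7.94 µM | also added = FP-Rh probe, 375 nM dispensing solution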
PfM18AAP inh-1 – PfM18AAP inhibitors, malaria aminopeptidase, primary screen, biochemical, QFRET, recombinant enzyme | 290,000 tested, 1.2% active | AID 1822, 2009 | H-Glu-NHMec fluorogenic cleavage | inhibition, % at 7.35 µM;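 active means inhibition above the campaign mean inhibition over all tested compounds plus 3 SD, cut at about 28% in these data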;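 further: 0% = plate median of test compound wells and 100% = 2 mM ZnCl2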
Tb hexokinase – Trypanosoma brucei hexokinase 1 inhibitors, primary screen, biochemical, G6PDH-coupled NADH absorbance, MLSCN library | recombinant TbHK1, G6PDH-coupled NADH A340 | hexokinase 1 [Trypanosoma brucei] | inhibition, % at 10 µM | 220,000 tested, 0.11% active;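 active means inhibition of 50% or more in the single-dose primary screen; inactive means inhibition below 50%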
PfM18AAP inh-2 – PfM18AAP inhibitors, malaria aminopeptidase, confirmation, biochemical, QFRET, recombinant enzyme, triplicate. inhibition, % at 7.35 µM. shares compounds with PfM18AAP inh-1. AID 2170, 2009. H-Glu-NHMec fluorogenic cleavage. 2,400 tested, 28% active;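 active means mean inhibition over replicate wells above the hit cutoff set for the earlier primary screen, cut at about 29% in these data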;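 further: 0% = median of test compound wells and 100% = 2 mM ZnCl2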
CTSL1 counter – cathepsin L1 inhibitors, retest, confirmation, counter-screen for PFM18AAP inhibitor project, biochemical, QFRET, triplicate | shares compounds with PfM18AAP inh-1 | purified cathepsin L1, Z-Leu-Arg-MCA fluorescence | inhibition, % at 5.96 µM | 2,400 tested, under 10 active | AID 2178, 2009;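 active means average inhibition across replicates above the hit cutoff set in the earlier primary screen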;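 further: 0% = median of test compound wells and 100% = Z-Phe-Ala-diazomethylketone 1 µM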
Target sequence (P07711 whole entry, looked up): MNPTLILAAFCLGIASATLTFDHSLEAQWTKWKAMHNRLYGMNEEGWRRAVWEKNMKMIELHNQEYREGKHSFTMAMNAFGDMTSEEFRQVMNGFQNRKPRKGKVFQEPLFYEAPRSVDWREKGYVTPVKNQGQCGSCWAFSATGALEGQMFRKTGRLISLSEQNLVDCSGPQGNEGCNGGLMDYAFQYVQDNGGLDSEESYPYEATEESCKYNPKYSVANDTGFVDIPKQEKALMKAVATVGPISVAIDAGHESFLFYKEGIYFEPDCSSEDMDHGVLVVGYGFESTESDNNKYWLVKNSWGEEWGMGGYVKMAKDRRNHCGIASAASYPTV
The depositor's hits bear a star; nt = no result shown. Sampled rows, rich in hits. Any-hit rate of the full collection: about 2%.

SMILES | TNF necrop inh | zVAD death inh | Hep lipid drop | RBBP9 inhibitor | PfM18AAP inh-1 | Tb hexokinase | PfM18AAP inh-2 | CTSL1 counter
CC(C)(C)c1nnc(N/N=C/c2ccccc2)n(N)c1=O | 0 | 2 | 11 | -8 | 47* | -26 | -50 | 3
CCCNC(=S)NNC(=O)c1cccs1 | 0 | 1 | 9 | 9 | 27 | -10 | nt | nt
O=C(O)c1ccccc1/C=N/N1CCN(C2c3ccccc3-c3ccccc32)CC1 | 1 | 1 | -12 | -13 | 1 | -13 | nt | nt
COc1cccc(Nc2ccc(C(=O)O)cc2N)c1 | nt | nt | -5 | nt | 5 | nt | nt | nt
Cc1ccc2nc3c(cc(C(=O)NCc4ccco4)c(=N)n3C3CCCC3)c(=O)n2c1 | nt | nt | -15 | nt | 38* | nt | -30 | 3
CCN1/C(=C/C=C/C=C/C=C/c2sc3ccccc3[n+]2CC)Sc2ccccc21 | nt | nt | 6 | nt | 40* | nt | -2 | 3
O=C(N/N=C/c1c[nH]c2ccccc12)c1ccc(O)c(O)c1 | nt | nt | 4 | nt | 70* | nt | 50* | 2
O=C1OC(/C(=C\Nc2ccccc2)[N+](=O)[O-])c2ccccc21 (stereo unspecified) | -4 | 0 | 6 | 0 | 47* | -18 | -36 | -3
Cc1c(O)cc2n(c1=O)-c1ccccc1C2(C)C | -1 | -1 | 0 | 6 | 15 | 2 | nt | nt
Nn1cnnc1N/N=C/c1cccc(Cl)c1Cl | nt | nt | -3 | nt | 52* | nt | -46 | 4
FC(F)(F)c1cc(-c2ccc3c(c2)OCO3)nc(NCc2ccco2)n1 | -2 | 0 | nt | -9 | 37* | -5 | -30 | 1
CSc1ccc(/C=N/Nc2nc(C)cc(C)n2)cc1 | 1 | 12 | 2 | -6 | 1 | -36 | nt | nt
COc1ccc(/C=N/N2C(=O)CSC2=S)cc1 | 0 | 0 | 9 | 0 | 49* | -31 | -5 | 2
Oc1c(C(c2ccco2)N2CCOCC2)sc2ncnn12 (stereo unspecified) | 2 | 2 | nt | -8 | 26 | -18 | nt | nt
COC(=O)c1cc(S(=O)(=O)NCc2ccc(Br)cc2)c[nH]1 | nt | nt | -3 | nt | -16 | nt | nt | nt
CCOC(=O)c1c(NS(=O)(=O)c2cccc(OC)c2)sc2c1CCC2 | -2 | 1 | -1 | -3 | 33* | 0 | -84 | 0
N#Cc1ccccc1NC(=O)COC(=O)c1ccc(F)cc1F | nt | nt | 11 | nt | 0 | nt | nt | nt
C=C(C)c1cccc(C(C)(C)NC(=O)NNC(=O)c2ccccc2O)c1 | nt | nt | -9 | nt | 40* | nt | -10 | 0
CNC(=S)NNC(=O)c1cccs1 | 0 | 1 | -1 | -8 | 38* | -13 | 14 | 1
CCOc1ccc(/C=N/Nc2ccc(Cl)nn2)c(O)c1 | nt | nt | 7 | nt | 36* | nt | -30 | -1
CC(C)(C)C1CCC(=NNc2ncc(C(F)(F)F)cc2Cl)CC1 (stereo unspecified) | 1 | 0 | 7 | 7 | 33* | -1 | 3 | 4
O=C(O)/C=C/C(=O)NCc1cn(-c2ccccc2)nc1-c1cccc(Br)c1 | -2 | -2 | -10 | -4 | 36* | -2 | -35 | -2
Cc1ccc(S(=O)(=O)N(Cc2ccccc2)c2ccccc2C(=O)N2CCCCC2)cc1 | nt | nt | nt | nt | 0 | nt | nt | nt
Nc1cccc2c1C(=O)N(CC(=O)NC13CC4CC(CC(C4)C1)C3)C2=O | 1 | 1 | 2 | -7 | 4 | -4 | nt | nt
COc1ccc(N/C(C)=C/C(=S)Nc2ccccc2)cc1 | 0 | 1 | 0 | 2 | 9 | -14 | nt | nt
SMILES | TNF necrop inh | zVAD death inh | Hep lipid drop | RBBP9 inhibitor | PfM18AAP inh-1 | Tb hexokinase | PfM18AAP inh-2 | CTSL1 counter
Cc1onc(-c2c(Cl)cccc2Cl)c1NC(=O)NNc1ccccc1 | -1 | -1 | -7 | 3 | 16 | -2 | nt | nt
O=C(O)c1cccc(-c2ccc(/C=N/NC(=O)c3cccnc3)o2)c1 | 1 | 0 | -8 | -6 | -3 | -43 | nt | nt
Cc1cc(SCC(=O)N/N=C/c2ccc(O)c(O)c2)nc2ccccc12 | nt | nt | 5 | nt | 56* | nt | 43* | 2
O=C(O)c1csc(N/N=C/c2ccc(Br)cc2)n1 | 1 | 1 | 36 | -6 | 33* | -9 | -42 | 1
COC(=O)c1ccc(CSc2ccc3nnc(-c4cccc(F)c4)n3n2)o1 | -2 | 0 | -4 | -1 | -3 | -8 | nt | nt
CCOc1ccc(C(=S)N2CCCC2)cc1 | 0 | 1 | 14 | -7 | -4 | -2 | nt | nt
O=C(Nc1ccncc1)Nc1cc(Cl)ccc1Cl | nt | nt | 14 | nt | 0 | nt | nt | nt
CC(=O)Nc1ccc(NC(=O)CSc2nc3[nH]ncc3c(=O)n2-c2ccccc2)cc1 | nt | nt | 2 | nt | 49* | nt | 1 | -6
O=C(CSc1nc2ccccc2n1CCc1ccccc1)c1ccc(O)c(O)c1 | -5 | 0 | -9 | -22 | 44* | 7 | 11 | -3
C=CCc1c(C)[nH]c2c(OC)cccc2c1=S | 0 | 1 | -11 | -13 | 39* | 3 | 13 | 1
Cc1csc2c(SCC(=O)NNS(=O)(=O)c3cccc(C(F)(F)F)c3)ncnc12 | 1 | 0 | 7 | -4 | 36* | -1 | -38 | -4
CC1CCC2C(=O)N(c3ccc(C(=O)Oc4cccc5cccnc45)cc3)C(=O)C2C1 (stereo unspecified) | -2 | 0 | 12 | -5 | 5 | -4 | nt | nt
NS(=O)(=O)c1ccc(NNC(=O)c2ccccc2)cc1 | 3 | 0 | 8 | -4 | 21 | -9 | nt | nt
Brc1ccc(-c2csc(NNC3=NCCCCC3)n2)cc1 | -5 | 0 | nt | -7 | 2 | 5 | nt | nt
O=C(NCc1cccc(F)c1)c1ccc2nc(N3CCOCC3)sc2c1 | nt | nt | -8 | nt | 3 | nt | nt | nt
